Test results as given in ChEMBL document CHEMBL1153726, “Synthesis and anticancer activity of sclerophytin-inspired hydroisobenzofurans” (Bioorg Med Chem Lett, 2009).

How the values were obtained:
Type in all cases: functional
[1] = test system: MCF7; assay: Growth inhibition of human MCF7 cells at 1 nM after 96 hrs by MTT assay; design: scale not given: the % may be the effect or the level left
[2] = test system: OVCAR-8; assay: Growth inhibition of human OVCAR8 cells at 1 nM after 96 hrs by MTT assay; design: scale not given: the % may be the effect or the level left
[3] = test system: OVCAR-3; assay: Growth inhibition of human OVCAR-3 cells at 1 nM after 96 hrs by MTT assay; design: scale not given: the % may be the effect or the level left
[4] = test system: Malme-3M; assay: Growth inhibition of human MALME-3M cells at 1 nM after 96 hrs by MTT assay; design: scale not given: the % may be the effect or the level left
[5] = test system: HOP-62; assay: Growth inhibition of human HOP62 cells at 1 nM after 96 hrs by MTT assay; design: scale not given: the % may be the effect or the level left
[6] = test system: T47D; assay: Growth inhibition of human T47D cells at 10 uM after 96 hrs by MTT assay; design: scale not given: the % may be the effect or the level left
[7] = Growth inhibition of human Hs 578T cells at 10 uM after 96 hrs by MTT assay; design: scale not given: the % may be the effect or the level left
[8] = test system: DU-145; assay: Growth inhibition of human DU145 cells at 10 uM after 96 hrs by MTT assay; design: scale not given: the % may be the effect or the level left
[9] = test system: RXF 393; assay: Growth inhibition of human RXF393 cells at 10 uM after 96 hrs by MTT assay; design: scale not given: the % may be the effect or the level left
[10] = test system: SK-MEL-2; assay: Growth inhibition of human SK-MEL-2 cells at 10 uM after 96 hrs by MTT assay; design: scale not given: the % may be the effect or the level left
[11] = test system: NCI-H522; assay: Growth inhibition of human NCI-H522 cells at 10 uM after 96 hrs by MTT assay; design: scale not given: the % may be the effect or the level left
[12] = test system: NCI-H226; assay: Growth inhibition of human NCI-H226 cells at 10 uM after 96 hrs by MTT assay; design: scale not given: the % may be the effect or the level left
[13] = test system: HOP-62; assay: Growth inhibition of human HOP62 cells at 10 uM after 96 hrs by MTT assay; design: scale not given: the % may be the effect or the level left
[14] = test system: M14; assay: Growth inhibition of human M14 cells at 10 nM after 96 hrs by MTT assay; design: scale not given: the % may be the effect or the level left
[15] = test system: KM12; assay: Growth inhibition of human KM12 cells at 10 nM after 96 hrs by MTT assay; design: scale not given: the % may be the effect or the level left
[16] = test system: HCT-116; assay: Growth inhibition of human HCT116 cells at 10 nM after 96 hrs by MTT assay; design: scale not given: the % may be the effect or the level left
[17] = test system: NCI-H226; assay: Growth inhibition of human NCI-H226 cells at 10 nM after 96 hrs by MTT assay; design: scale not given: the % may be the effect or the level left
[18] = test system: HT-29; assay: Growth inhibition of human HT-29 cells after 96 hrs by MTT assay; conditions: HT-29, 96 h
How it was run: (§1)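 Run in the NCI 60 human tumour cell line panel as a five-dose assay. GI50 and LC50 were reported for each cell line.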

[19] = test system: LOX IMVI; assay: Growth inhibition of human LOXIMVI cells after 96 hrs by MTT assay; how it was run: as §1
[20] = test system: Malme-3M; assay: Growth inhibition of human MALME-3M cells after 96 hrs by MTT assay; how it was run: as §1
[21] = test system: M14; assay: Growth inhibition of human M14 cells after 96 hrs by MTT assay; conditions: M14, 96 h; how it was run: as §1
[22] = test system: MDA-MB-435; assay: Growth inhibition of human MDA-MB-435 cells after 96 hrs by MTT assay; conditions: MDA-MB-435, 96 h; how it was run: as §1
[23] = test system: CAKI-1; assay: Growth inhibition of human Caki1 cells after 96 hrs by MTT assay; conditions: CAKI-1, 96 h
[24] = test system: SN12C; assay: Growth inhibition of human SN12C cells after 96 hrs by MTT assay
How it was run: (§2)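 Tested in the NCI 60-cell-line panel in five-dose format; GI50 and LC50 values reported for each cell line.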

[25] = test system: UO-31; assay: Growth inhibition of human UO31 cells after 96 hrs by MTT assay; conditions: UO-31, 96 h; how it was run: as §2
[26] = test system: HCT-116; assay: Growth inhibition of human HCT116 cells after 96 hrs by MTT assay; conditions: HCT-116, 96 h; how it was run: as §1
[27] = test system: DU-145; assay: Growth inhibition of human DU145 cells at 1 uM after 96 hrs by MTT assay; design: scale not given: the % may be the effect or the level left
[28] = test system: OVCAR-8; assay: Growth inhibition of human OVCAR8 cells at 1 uM after 96 hrs by MTT assay; design: scale not given: the % may be the effect or the level left
[29] = test system: A498; assay: Growth inhibition of human A498 cells at 100 nM after 96 hrs by MTT assay; design: scale not given: the % may be the effect or the level left
[30] = test system: KM12; assay: Growth inhibition of human KM12 cells at 100 nM after 96 hrs by MTT assay; design: scale not given: the % may be the effect or the level left
[31] = test system: HOP-62; assay: Growth inhibition of human HOP62 cells at 100 nM after 96 hrs by MTT assay; design: scale not given: the % may be the effect or the level left
[32] = test system: ACHN; assay: Growth inhibition of human ACHN cells at 10 nM after 96 hrs by MTT assay; design: scale not given: the % may be the effect or the level left
[33] = test system: 786-0; assay: Growth inhibition of human 786-0 cells at 10 nM after 96 hrs by MTT assay; design: scale not given: the % may be the effect or the level left
[34] = test system: NCI-H23; assay: Growth inhibition of human NCI-H23 cells at 10 nM after 96 hrs by MTT assay; design: scale not given: the % may be the effect or the level left
[35] = test system: M14; assay: Growth inhibition of human M14 cells at 1 uM after 96 hrs by MTT assay; design: scale not given: the % may be the effect or the level left
[36] = test system: SF-539; assay: Growth inhibition of human SF539 cells at 1 uM after 96 hrs by MTT assay; design: scale not given: the % may be the effect or the level left
[37] = test system: NCI-H522; assay: Growth inhibition of human NCI-H522 cells at 1 uM after 96 hrs by MTT assay; design: scale not given: the % may be the effect or the level left
[38] = test system: HOP-62; assay: Growth inhibition of human HOP62 cells at 1 uM after 96 hrs by MTT assay; design: scale not given: the % may be the effect or the level left
[39] = test system: SR; assay: Growth inhibition of human SR cells at 1 uM after 96 hrs by MTT assay; design: scale not given: the % may be the effect or the level left
[40] = read-out: Log10GI50 (converted)
[41] = read-out: Log10LC50 (converted)
[42] = read-out: LC50 (the source's name)

Question: Which Activity [1] does the source give for C=C(C)[C@H]1CC=C(C)C2=CO[C@@H](c3ccccc3F)[C@@H]21 here?
Answer: 93%

Question: What about the Activity [2] of the same molecule?
Answer: 99%

Question: And the Activity [3]?
Answer: 88%

Question: What about the Activity [4] of the same molecule?
Answer: 97%

Question: What about the Activity [5] of the same molecule?
Answer: 95%

Question: What about the Activity [6] of the same molecule?
Answer: 56.11%

Question: And the Activity [7]?
Answer: 95.86%

Question: What about the Activity [8] of the same molecule?
Answer: 105.62%

Question: What about the Activity [9] of the same molecule?
Answer: 98.38%

Question: And the Activity [10]?
Answer: 71.47%

Question: What about the Activity [11] of the same molecule?
Answer: 58.36%

Question: What about the Activity [12] of the same molecule?
Answer: 98.1%

Question: And the Activity [13]?
Answer: 108.33%

Question: What about the Activity [14] of the same molecule?
Answer: 89%

Question: And the Activity [15]?
Answer: 93%

Question: What about the Activity [16] of the same molecule?
Answer: 88%

Question: What about the Activity [17] of the same molecule?
Answer: 89%

Question: What about the GI50 ([18]; read-out: GI50) of the same molecule?
Answer: 3.41 µM

Question: What about the LC50 (50% lethal concentration) ([18]; read-out: LC50) of the same molecule?
Answer: 43.2 µM

Question: What about the GI50 [18, 40] of the same molecule?
Answer: 3.39 µM

Question: And the LC50 (50% lethal concentration) [18, 41]?
Answer: 43.7 µM

Question: What about the TGI ([18]; read-out: Log10TGI (converted)) of the same molecule?
Answer: 15.5 µM

Question: And the TGI ([18]; read-out: TGI)?
Answer: 15.6 µM

Question: What about the GI50 ([19]; read-out: GI50) of the same molecule?
Answer: 4.3 µM

Question: What about the CC50 [19, 42] of the same molecule?
Answer: 55.4 µM

Question: What about the GI50 [19, 40] of the same molecule?
Answer: 4.27 µM

Question: And the CC50 [19, 41]?
Answer: 55 µM

Question: What about the TGI ([19]; read-out: Log10TGI (converted)) of the same molecule?
Answer: 20 µM

Question: What about the TGI ([19]; read-out: TGI) of the same molecule?
Answer: 19.8 µM

Question: And the GI50 ([20]; read-out: GI50)?
Answer: 2.78 µM

Question: What about the CC50 [20, 42] of the same molecule?
Answer: 43.8 µM

Question: What about the GI50 [20, 40] of the same molecule?
Answer: 2.75 µM

Question: What about the CC50 [20, 41] of the same molecule?
Answer: 43.7 µM

Question: What about the TGI ([20]; read-out: Log10TGI (converted)) of the same molecule?
Answer: 15.1 µM

Question: What about the TGI ([20]; read-out: TGI) of the same molecule?
Answer: 15.1 µM

Question: What about the GI50 ([21]; read-out: GI50) of the same molecule?
Answer: 6.51 µM

Question: And the CC50 [21, 42]?
Answer: 45.6 µM

Question: And the GI50 [21, 40]?
Answer: 6.46 µM

Question: What about the CC50 [21, 41] of the same molecule?
Answer: 45.7 µM

Question: What about the TGI ([21]; read-out: Log10TGI (converted)) of the same molecule?
Answer: 20 µM

Question: What about the TGI ([21]; read-out: TGI) of the same molecule?
Answer: 20.2 µM

Question: What about the GI50 ([22]; read-out: GI50) of the same molecule?
Answer: 2.65 µM

Question: What about the LC50 ([22]; read-out: LC50) of the same molecule?
Answer: 66.3 µM

Question: And the GI50 [22, 40]?
Answer: 2.63 µM

Question: What about the LC50 [22, 41] of the same molecule?
Answer: 66.1 µM

Question: What about the TGI ([22]; read-out: Log10TGI (converted)) of the same molecule?
Answer: 11.5 µM

Question: And the TGI ([22]; read-out: TGI)?
Answer: 11.4 µM

Question: And the GI50 ([23]; read-out: GI50)?
Answer: 5.5 µM

Question: What about the CC50 [23, 42] of the same molecule?
Answer: > 100 µM

Question: And the GI50 [23, 40]?
Answer: 5.5 µM

Question: What about the CC50 [23, 41] of the same molecule?
Answer: > 100 µM

Question: What about the TGI ([23]; read-out: Log10TGI (converted)) of the same molecule?
Answer: 39.8 µM

Question: What about the TGI ([23]; read-out: TGI) of the same molecule?
Answer: 39.8 µM

Question: What about the GI50 ([24]; read-out: GI50) of the same molecule?
Answer: 6.63 µM

Question: What about the CC50 [24, 42] of the same molecule?
Answer: 45.9 µM

Question: What about the GI50 [24, 40] of the same molecule?
Answer: 6.61 µM

Question: What about the CC50 [24, 41] of the same molecule?
Answer: 45.7 µM

Question: What about the TGI ([24]; read-out: Log10TGI (converted)) of the same molecule?
Answer: 20.4 µM

Question: What about the TGI ([24]; read-out: TGI) of the same molecule?
Answer: 20.3 µM

Question: And the GI50 ([25]; read-out: GI50)?
Answer: 6.32 µM

Question: What about the CC50 [25, 42] of the same molecule?
Answer: 49.2 µM

Question: And the GI50 [25, 40]?
Answer: 6.31 µM

Question: What about the CC50 [25, 41] of the same molecule?
Answer: 49 µM

Question: And the TGI ([25]; read-out: Log10TGI (converted))?
Answer: 20.9 µM

Question: What about the TGI ([25]; read-out: TGI) of the same molecule?
Answer: 20.8 µM

Question: And the GI50 ([26]; read-out: GI50)?
Answer: 3 µM

Question: And the CC50 [26, 42]?
Answer: 36.9 µM

Question: And the GI50 [26, 40]?
Answer: 3.02 µM

Question: And the CC50 [26, 41]?
Answer: 37.2 µM

Question: What about the TGI ([26]; read-out: Log10TGI (converted)) of the same molecule?
Answer: 13.5 µM

Question: What about the TGI ([26]; read-out: TGI) of the same molecule?
Answer: 13.6 µM

Question: What about the Activity [27] of the same molecule?
Answer: 37%

Question: What about the Activity [28] of the same molecule?
Answer: 59%

Question: And the Activity [29]?
Answer: 88%

Question: What about the Activity [30] of the same molecule?
Answer: 90%

Question: And the Activity [31]?
Answer: 98%

Question: What about the Activity [32] of the same molecule?
Answer: 96%

Question: And the Activity [33]?
Answer: 92%

Question: What about the Activity [34] of the same molecule?
Answer: 92%

Question: And the Activity [35]?
Answer: 43%

Question: What about the Activity [36] of the same molecule?
Answer: 43%

Question: And the Activity [37]?
Answer: 29%

Question: And the Activity [38]?
Answer: 51%

Question: What about the Activity [39] of the same molecule?
Answer: -36%
